Calls of active or inactive are those of the source. The rule behind the calls is not given here.
Columns and labels:
[1] = Cytotoxicity against CRFK cells assessed as decrease in cell viability upto 100 uM by MTS assay; type: cell-based, Felis catus; details: cat
[2] = system: Respiratory syncytial virus; experiment: Antiviral activity against respiratory syncytial virus infected in HeLa cells assessed as inhibition of virus-induced cytopathic effect at 100 uM by MTS assay; type: functional, organism-based
Summary of the method: (§1)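 HeLa cells were infected with the virus, and compounds were tested up to 100 μM. EC50 is the concentration that halves virus-induced cytopathic effect, read by visual CPE scoring or by MTS formazan colorimetric viability measurement.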

HeLa = experiment: Cytotoxicity against human HeLa cells assessed as decrease in cell viability upto 100 uM by MTS assay; type: functional, cell-based
Summary of the method: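 Uninfected HeLa host cells were tested up to 100 μM. CC50 is the concentration causing a 50% drop in cell viability by colorimetric formazan-based MTS assay. Alternatively, MCC is the minimal concentration giving microscopically detectable alteration of normal cell morphology.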

Coxsackievirus B4 [3] = experiment: Antiviral activity against Coxsackievirus B4 infected in HeLa cells assessed as inhibition of virus-induced cytopathic effect at 100 uM by MTS assay; type: functional, organism-based; summary of the method: as §1
MDCK = experiment: Cytotoxicity against MDCK cells assessed as decrease in cell viability upto 100 uM by MTS assay; type: cell-based, Canis lupus familiaris; details: dog
Felid alphaherpesvirus 1 = experiment: Antiviral activity against feline herpes virus infected in CRFK cells assessed as inhibition of virus-induced cytopathic effect at 100 uM by MTS assay; type: functional, organism-based
[4] = system: Mammalian orthoreovirus 1; experiment: Antiviral activity against Reovirus1 infected in Vero cells assessed as inhibition of virus-induced cytopathic effect at 100 uM by MTS assay; type: functional, organism-based
Summary of the method: (§2)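 Vero cell monolayers were infected with the virus in cell-based CPE assays. EC50 is the concentration giving 50% inhibition of virus-induced cytopathic effect, scored visually or by MTS formazan colorimetric cell-viability read-out. The highest concentration tested was 100 μM for most compounds and lower for a few.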

Feline coronavirus = experiment: Antiviral activity against feline coronavirus infected in CRFK cells assessed as inhibition of virus-induced cytopathic effect at 100 uM by MTS assay; type: functional, organism-based
Human alphaherpesvirus 1 = experiment: Antiviral activity against HSV1 virus infected in HEL cells assessed as inhibition of virus-induced cytopathic effect at 100 uM by MTS assay; type: functional, organism-based
Coxsackievirus B4 [5] = experiment: Antiviral activity against Coxsackievirus B4 infected in Vero cells assessed as inhibition of virus-induced cytopathic effect at 100 uM by MTS assay; type: functional, organism-based; summary of the method: as §2
Human alphaherpesvirus 2 = experiment: Antiviral activity against HSV2 virus infected in HEL cells assessed as inhibition of virus-induced cytopathic effect at 100 uM by MTS assay; type: functional, organism-based
Punta Toro virus = experiment: Antiviral activity against Punta Toro virus infected in Vero cells assessed as inhibition of virus-induced cytopathic effect at 100 uM by MTS assay; type: functional, organism-based; summary of the method: as §2
Sindbis virus = experiment: Antiviral activity against Sindbis virus infected in Vero cells assessed as inhibition of virus-induced cytopathic effect at 100 uM by MTS assay; type: functional, organism-based; summary of the method: as §2
HEL = experiment: Cytotoxicity against HEL cells assessed as decrease in cell viability upto 100 uM by MTS assay; type: cell-based; details: human
Human respirovirus 3 = experiment: Antiviral activity against Parainfluenza 3 virus infected in Vero cells assessed as inhibition of virus-induced cytopathic effect at 100 uM by MTS assay; type: functional, organism-based; summary of the method: as §2

In the case of Cc1cn(CN(CCOC(=O)C(C)(C)C)S(=O)(=O)c2cccc([N+](=O)[O-])c2)c(=O)[nH]c1=O, the Activity [1] is reported as “Not Active”, the Activity [2] is reported as “inactive” and the Activity (HeLa) is reported as “inactive”. For the same compound, the Activity (Coxsackievirus B4 [3]) was “inactive”, the Activity (MDCK) was “Not Active” and the Activity (Felid alphaherpesvirus 1) was “inactive”. For the same compound, the Activity [4] was “inactive”, the Activity (Feline coronavirus) was “inactive” and the Activity (Human alphaherpesvirus 1) was “inactive”. For the same compound, the Activity (Coxsackievirus B4 [5]) was “inactive”, the Activity (Human alphaherpesvirus 2) was “inactive” and the Activity (Punta Toro virus) was “inactive”. The Activity (Sindbis virus) was “inactive”, the Activity (HEL) was “Not Active” and the Activity (Human respirovirus 3) was “inactive”.

For Cc1cn(CN(CCOC(=O)C(C)(C)C)S(=O)(=O)c2ccccc2N)c(=O)[nH]c1=O, the Activity [1] was “Not Active”, the Activity [2] was “inactive” and the Activity (HeLa) was “inactive”. The Activity (Coxsackievirus B4 [3]) was “inactive”, the Activity (MDCK) was “Not Active” and the Activity (Felid alphaherpesvirus 1) was “inactive”. The Activity [4] was “inactive”, the Activity (Feline coronavirus) was “inactive” and the Activity (Human alphaherpesvirus 1) was “inactive”. The Activity (Coxsackievirus B4 [5]) was “inactive”, the Activity (Human alphaherpesvirus 2) was “inactive” and the Activity (Punta Toro virus) was “inactive”. For the same compound, the Activity (Sindbis virus) was “inactive”, the Activity (HEL) was “Not Active” and the Activity (Human respirovirus 3) was “inactive”.

With CC(C)(C)C(=O)OCCN(Cn1cc(F)c(=O)[nH]c1=O)S(=O)(=O)c1cccc(N)c1 the Activity [1] was “Not Active”, the Activity [2] was “inactive” and the Activity (HeLa) was “inactive”. The Activity (Coxsackievirus B4 [3]) was “inactive”, the Activity (MDCK) was “Not Active” and the Activity (Felid alphaherpesvirus 1) was “inactive”. For the same compound, the Activity [4] was “inactive”, the Activity (Feline coronavirus) was “inactive” and the Activity (Human alphaherpesvirus 1) was “inactive”. For the same compound, the Activity (Coxsackievirus B4 [5]) was “inactive”, the Activity (Human alphaherpesvirus 2) was “inactive” and the Activity (Punta Toro virus) was “inactive”. The Activity (Sindbis virus) was “inactive”, the Activity (HEL) was “Not Active” and the Activity (Human respirovirus 3) was “inactive”.

In the case of CC(C)(C)C(=O)OCCN(Cn1cc(F)c(=O)[nH]c1=O)S(=O)(=O)c1ccc(N)cc1, the Activity [1] is reported as “Not Active”, the Activity [2] is reported as “inactive” and the Activity (HeLa) is reported as “inactive”. For the same compound, the Activity (Coxsackievirus B4 [3]) was “inactive”, the Activity (MDCK) was “Not Active” and the Activity (Felid alphaherpesvirus 1) was “inactive”. The Activity [4] was “inactive”, the Activity (Feline coronavirus) was “inactive” and the Activity (Human alphaherpesvirus 1) was “inactive”. The Activity (Coxsackievirus B4 [5]) was “inactive”, the Activity (Human alphaherpesvirus 2) was “inactive” and the Activity (Punta Toro virus) was “inactive”. For the same compound, the Activity (Sindbis virus) was “inactive”, the Activity (HEL) was “Not Active” and the Activity (Human respirovirus 3) was “inactive”.

With CC(=O)Nc1ccc(S(=O)(=O)N(CCOC(=O)C(C)(C)C)Cn2cc(F)c(=O)[nH]c2=O)cc1 the Activity [1] was “Not Active”, the Activity [2] was “inactive” and the Activity (HeLa) was “inactive”. The Activity (Coxsackievirus B4 [3]) was “inactive”, the Activity (MDCK) was “Not Active” and the Activity (Felid alphaherpesvirus 1) was “inactive”. The Activity [4] was “inactive”, the Activity (Feline coronavirus) was “inactive” and the Activity (Human alphaherpesvirus 1) was “inactive”. The Activity (Coxsackievirus B4 [5]) was “inactive”, the Activity (Human alphaherpesvirus 2) was “inactive” and the Activity (Punta Toro virus) was “inactive”. The Activity (Sindbis virus) was “inactive”, the Activity (HEL) was “Not Active” and the Activity (Human respirovirus 3) was “inactive”.

In the case of CC(=O)Nc1ccc(S(=O)(=O)N(CCO)Cn2cc(C)c(=O)[nH]c2=O)cc1, the Activity [1] is reported as “Not Active”, the Activity [2] is reported as “inactive” and the Activity (HeLa) is reported as “inactive”. The Activity (Coxsackievirus B4 [3]) was “inactive”, the Activity (MDCK) was “Not Active” and the Activity (Felid alphaherpesvirus 1) was “inactive”. The Activity [4] was “inactive”, the Activity (Feline coronavirus) was “inactive” and the Activity (Human alphaherpesvirus 1) was “inactive”. For the same compound, the Activity (Coxsackievirus B4 [5]) was “inactive”, the Activity (Human alphaherpesvirus 2) was “inactive” and the Activity (Punta Toro virus) was “inactive”. The Activity (Sindbis virus) was “inactive”, the Activity (HEL) was “Not Active” and the Activity (Human respirovirus 3) was “inactive”.

With CC(C)(C)C(=O)OCCN(Cn1ccc(=O)[nH]c1=O)S(=O)(=O)c1cccc([N+](=O)[O-])c1 the Activity [1] was “Not Active”, the Activity [2] was “inactive” and the Activity (HeLa) was “inactive”. For the same compound, the Activity (Coxsackievirus B4 [3]) was “inactive”, the Activity (MDCK) was “Not Active” and the Activity (Felid alphaherpesvirus 1) was “inactive”. The Activity [4] was “inactive”, the Activity (Feline coronavirus) was “inactive” and the Activity (Human alphaherpesvirus 1) was “inactive”. For the same compound, the Activity (Coxsackievirus B4 [5]) was “inactive”, the Activity (Human alphaherpesvirus 2) was “inactive” and the Activity (Punta Toro virus) was “inactive”. The Activity (Sindbis virus) was “inactive”, the Activity (HEL) was “Not Active” and the Activity (Human respirovirus 3) was “inactive”.

For Cc1cn(CN(CCO)S(=O)(=O)c2ccccc2N)c(=O)[nH]c1=O, the Activity [1] was “Not Active”, the Activity [2] was “inactive” and the Activity (HeLa) was “inactive”. For the same compound, the Activity (Coxsackievirus B4 [3]) was “inactive”, the Activity (MDCK) was “Not Active” and the Activity (Felid alphaherpesvirus 1) was “inactive”. For the same compound, the Activity [4] was “inactive”, the Activity (Feline coronavirus) was “inactive” and the Activity (Human alphaherpesvirus 1) was “inactive”. For the same compound, the Activity (Coxsackievirus B4 [5]) was “inactive”, the Activity (Human alphaherpesvirus 2) was “inactive” and the Activity (Punta Toro virus) was “inactive”. The Activity (Sindbis virus) was “inactive”, the Activity (HEL) was “Not Active” and the Activity (Human respirovirus 3) was “inactive”.

In the case of CC(C)(C)C(=O)OCCN(Cn1ccc(=O)[nH]c1=O)S(=O)(=O)c1ccccc1N, the Activity [1] is reported as “Not Active”, the Activity [2] is reported as “inactive” and the Activity (HeLa) is reported as “inactive”. For the same compound, the Activity (Coxsackievirus B4 [3]) was “inactive”, the Activity (MDCK) was “Not Active” and the Activity (Felid alphaherpesvirus 1) was “inactive”. For the same compound, the Activity [4] was “inactive”, the Activity (Feline coronavirus) was “inactive” and the Activity (Human alphaherpesvirus 1) was “inactive”. The Activity (Coxsackievirus B4 [5]) was “inactive”, the Activity (Human alphaherpesvirus 2) was “inactive” and the Activity (Punta Toro virus) was “inactive”. For the same compound, the Activity (Sindbis virus) was “inactive”, the Activity (HEL) was “Not Active” and the Activity (Human respirovirus 3) was “inactive”.

With CC(C)(C)C(=O)OCCN(Cn1ccc(=O)[nH]c1=O)S(=O)(=O)c1ccc(N)cc1 the Activity [1] was “Not Active”, the Activity [2] was “inactive” and the Activity (HeLa) was “inactive”. The Activity (Coxsackievirus B4 [3]) was “inactive”, the Activity (MDCK) was “Not Active” and the Activity (Felid alphaherpesvirus 1) was “inactive”. The Activity [4] was “inactive”, the Activity (Feline coronavirus) was “inactive” and the Activity (Human alphaherpesvirus 1) was “inactive”. The Activity (Coxsackievirus B4 [5]) was “inactive”, the Activity (Human alphaherpesvirus 2) was “inactive” and the Activity (Punta Toro virus) was “inactive”. For the same compound, the Activity (Sindbis virus) was “inactive”, the Activity (HEL) was “Not Active” and the Activity (Human respirovirus 3) was “inactive”.

In the case of CC(C)(C)C(=O)OCCN(Cn1cc(F)c(=O)[nH]c1=O)S(=O)(=O)c1ccccc1N, the Activity [1] is reported as “Not Active”, the Activity [2] is reported as “inactive” and the Activity (HeLa) is reported as “inactive”. For the same compound, the Activity (Coxsackievirus B4 [3]) was “inactive”, the Activity (MDCK) was “Not Active” and the Activity (Felid alphaherpesvirus 1) was “inactive”. The Activity [4] was “inactive”, the Activity (Feline coronavirus) was “inactive” and the Activity (Human alphaherpesvirus 1) was “inactive”. For the same compound, the Activity (Coxsackievirus B4 [5]) was “inactive”, the Activity (Human alphaherpesvirus 2) was “inactive” and the Activity (Punta Toro virus) was “inactive”. For the same compound, the Activity (Sindbis virus) was “inactive”, the Activity (HEL) was “Not Active” and the Activity (Human respirovirus 3) was “inactive”.

For CC(C)(C)C(=O)OCCN(Cn1ccc(=O)[nH]c1=O)S(=O)(=O)c1ccccc1[N+](=O)[O-], the Activity [1] was “Not Active”, the Activity [2] was “inactive” and the Activity (HeLa) was “inactive”. The Activity (Coxsackievirus B4 [3]) was “inactive”, the Activity (MDCK) was “Not Active” and the Activity (Felid alphaherpesvirus 1) was “inactive”. The Activity [4] was “inactive”, the Activity (Feline coronavirus) was “inactive” and the Activity (Human alphaherpesvirus 1) was “inactive”. The Activity (Coxsackievirus B4 [5]) was “inactive”, the Activity (Human alphaherpesvirus 2) was “inactive” and the Activity (Punta Toro virus) was “inactive”. The Activity (Sindbis virus) was “inactive”, the Activity (HEL) was “Not Active” and the Activity (Human respirovirus 3) was “inactive”.

With CC(C)(C)C(=O)OCCN(Cn1ccc(=O)[nH]c1=O)S(=O)(=O)c1cccc(N)c1 the Activity [1] was “Not Active”, the Activity [2] was “inactive” and the Activity (HeLa) was “inactive”. The Activity (Coxsackievirus B4 [3]) was “inactive”, the Activity (MDCK) was “Not Active” and the Activity (Felid alphaherpesvirus 1) was “inactive”. The Activity [4] was “inactive”, the Activity (Feline coronavirus) was “inactive” and the Activity (Human alphaherpesvirus 1) was “inactive”. The Activity (Coxsackievirus B4 [5]) was “inactive”, the Activity (Human alphaherpesvirus 2) was “inactive” and the Activity (Punta Toro virus) was “inactive”. The Activity (Sindbis virus) was “inactive”, the Activity (HEL) was “Not Active” and the Activity (Human respirovirus 3) was “inactive”.

For Cc1cn(CN(CCO)S(=O)(=O)c2ccc(N)cc2)c(=O)[nH]c1=O, the Activity [1] was “Not Active”, the Activity [2] was “inactive” and the Activity (HeLa) was “inactive”. The Activity (Coxsackievirus B4 [3]) was “inactive”, the Activity (MDCK) was “Not Active” and the Activity (Felid alphaherpesvirus 1) was “inactive”. For the same compound, the Activity [4] was “inactive”, the Activity (Feline coronavirus) was “inactive” and the Activity (Human alphaherpesvirus 1) was “inactive”. The Activity (Coxsackievirus B4 [5]) was “inactive”, the Activity (Human alphaherpesvirus 2) was “inactive” and the Activity (Punta Toro virus) was “inactive”. The Activity (Sindbis virus) was “inactive”, the Activity (HEL) was “Not Active” and the Activity (Human respirovirus 3) was “inactive”.
